MC4R ag barr – MC4R agonists recruiting beta-arrestin, primary screen, cell-based, luminescence, agonist arm of biased-ligand search; activation, % at 8.9 µM; 360,000 tested, 0.98% active; Melanocortin receptor 4 (Homo sapiens), P32245; U2OS MC4R beta-arrestin complementation; percent of melanotan II response, DMSO zero;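 active = activation above a per-plate cutoff, the mean activation of sample wells on that plate plus 3 SD, cut at about 8% in these data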
MC4R antagonist – MC4R antagonists of cAMP signaling, primary screen, cell-based, TR-FRET, antagonist arm of biased-ligand search | Melanocortin receptor 4 (Homo sapiens), P32245 | inhibition, % at 6.5 µM | 360,000 tested, 0.48% active | MC4R-expressing cells, MTII-stimulated cAMP, LANCE TR-FRET;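 active = inhibition above its plate's cutoff, the mean of tested wells on that plate plus 3 SD, cut at about 29% in these data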;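 also: 0% = Melanotan II alone and 100% = Melanotan II plus saturating MCL0020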
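Assay system: U2OS-MC4R stable cell line; Also added: Melanotan II; Technique: Eu-cAMP/anti-cAMP TR-FRET, emission 671 nm; Times: 30-min compound, 1-h challenge, 1-h detection, room temperature.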
ANO1 activ – TMEM16A chloride channel activators or potentiators, primary screen, cell-based, HTS; Anoctamin-1 (Mus musculus), Q8BHY3; HEK293 TMEM16A/YFP-H148Q/I152L, iodide quench fluorescence; stronger effect = lower value; B-score at 10 µM; 340,000 tested, 0.3% active; AID 623877, 2012;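 active = fluorescence-ratio B-score plate-corrected deviation score at least 3 library SD below zero, with starting fluorescence score within 5 deviations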;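 also: channel opened by trigger with iodide after compound preincubation; score built on the fluorescence ratio of max minus min over baseline; more negative score means more quench and so TMEM16A activation or potentiation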
Target sequence (Q8BHY3 whole entry, looked up): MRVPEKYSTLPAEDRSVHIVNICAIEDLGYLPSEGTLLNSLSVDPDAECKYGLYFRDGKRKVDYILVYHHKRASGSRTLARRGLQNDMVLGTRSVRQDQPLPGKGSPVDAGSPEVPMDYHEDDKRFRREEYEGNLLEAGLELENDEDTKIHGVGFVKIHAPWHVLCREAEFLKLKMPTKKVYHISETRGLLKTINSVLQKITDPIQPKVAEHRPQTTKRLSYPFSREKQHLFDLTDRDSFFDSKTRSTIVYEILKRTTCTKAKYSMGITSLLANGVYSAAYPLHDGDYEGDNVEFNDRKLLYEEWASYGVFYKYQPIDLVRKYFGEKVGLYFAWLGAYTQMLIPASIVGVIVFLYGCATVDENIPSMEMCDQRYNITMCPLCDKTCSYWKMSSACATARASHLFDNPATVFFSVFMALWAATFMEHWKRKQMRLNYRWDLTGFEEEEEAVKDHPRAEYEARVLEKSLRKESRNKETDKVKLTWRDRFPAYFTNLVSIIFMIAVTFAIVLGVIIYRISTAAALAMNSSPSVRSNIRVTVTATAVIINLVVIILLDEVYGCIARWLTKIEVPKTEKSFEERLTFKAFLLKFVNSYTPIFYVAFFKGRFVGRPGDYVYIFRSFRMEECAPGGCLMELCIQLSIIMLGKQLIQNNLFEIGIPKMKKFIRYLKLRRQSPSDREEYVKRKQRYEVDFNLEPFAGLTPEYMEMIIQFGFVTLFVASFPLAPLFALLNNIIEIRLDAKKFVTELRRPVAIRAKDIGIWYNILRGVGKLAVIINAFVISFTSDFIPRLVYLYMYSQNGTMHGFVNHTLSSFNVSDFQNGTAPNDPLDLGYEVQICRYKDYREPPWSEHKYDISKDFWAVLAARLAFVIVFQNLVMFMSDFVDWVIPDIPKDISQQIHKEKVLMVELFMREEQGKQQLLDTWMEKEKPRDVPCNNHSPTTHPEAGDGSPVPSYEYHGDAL
beta cell repl – inducers of MIN6 beta-cell proliferation, primary screen, ATP luminescence, uHTS. MIN6 cells proliferation, ATPlite luminescence, 48 h; cells starved in 0.2% serum; 100% = growth in 10% serum. proliferation, % at 10 µM. 330,000 tested, 0.29% active. AID 2380, 2010;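 active = compounds whose signal lies at least 3.5 SD above the mean of all wells on their plate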;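 also: 0% = DMSO-treated cells in low-serum medium and 100% = 10% serum control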
m5-HT2A agonist – mouse Htr2a agonists via beta-arrestin recruitment, primary screen, cell-based, luminescence | 5-hydroxytryptamine receptor 2A (Mus musculus), P35363 | CHO-K1 mHTR2A beta-arrestin complementation; percent of 30 µM serotonin response | activation, % at 7.6 µM | 360,000 tested, 0.66% active;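 active = activation above a run cutoff, the mean activation of all tested compounds plus 3 SD, cut at about 14% in these data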;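 also: 0% = plate median of compound wells and 100% = 30 µM serotonin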
TMEM16A inh – TMEM16A chloride channel inhibitors, primary screen, cell-based, HTS. Anoctamin-1 (Mus musculus), Q8BHY3. HEK293 TMEM16A/YFP iodide influx fluorescence, ionomycin. normalized B-score (activity score, 25-100; higher = stronger inhibition) at 10 µM. 310,000 tested, 1.2% active;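 active = ratio plate-corrected score three or more library SD toward inhibition, starting fluorescence score within five deviations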;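 also: score derived from kinetic fluorescence span divided by baseline fluorescence per well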
U2OS cAMP counter – nonselective cAMP signaling inhibitors, parental cells, counter-screen for MC4R biased antagonist project, cell-based, TR-FRET, U2OS, forskolin, triplicate | 1,600 tested, 26% active | LANCE TR-FRET | shares compounds with MC4R antagonist | inhibition, % at 6.5 µM;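 active = mean inhibition over triplicates above the low-control well mean plus 3 SD, set per campaign, cut at about 13% in these data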;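 also: signal is single emission at 671 nm which falls as cellular cAMP rises; 0% = forskolin-stimulated wells and 100% = buffer without forskolin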
MC4R antag conf – MC4R cAMP antagonists, retest, confirmation, cell-based, TR-FRET; shares compounds with MC4R antagonist; MC4R-expressing cells, MTII-stimulated cAMP; inhibition, % at 6.5 µM; 1,600 tested, 27% active; AID 602195, 2012; in the data active = inhibition above about 29%;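 also: 0% = agonist stimulated wells alone and 100% = agonist stimulated wells plus saturating reference antagonist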
Numbers without * were called inactive; i = inactive; . = no result given; + = active, no number. In the library only some 3.4% were active in any assay of this set; here they are far more common.

SMILES	MC4R ag barr	MC4R antagonist	ANO1 activ	beta cell repl	m5-HT2A agonist	TMEM16A inh	U2OS cAMP counter	MC4R antag conf
CCOC(=O)COc1ccccc1/C=C\[N+](=O)[O-]	-5.0	29.4*	i	.	-4.3	i	37.1*	43.7*
CCN(CC)CCNC(=O)c1cc(-c2ccc(Br)s2)nc2ccccc12	4.9	33.4*	i	-3.7	-5.7	i	6.6	-9.2
C=C(C)[C@@H]1C2=CC(C(=O)OC)=C(C[C@H](C(=C)C)[C@H]3O[C@H]3C3=C[C@H]1OC3=O)O2	-0.2	36.4*	.	.	1.9	.	13.6*	44.9*
O=C(O)c1ccccc1C(=O)c1cccc2c(Br)cccc12	-3.0	+	i	.	-2.4	.	+	+
Cc1ccccc1NC(=O)c1nn(C)c2c1CS(=O)(=O)c1ccccc1-2	-2.8	7.5	i	-0.1	2.2	i	.	.
CC1=CCC[C@@H]2[C@]3(CC/C(=C/CO)CO)CO[C@@]2(C1)[C@@H](O)C[C@H]3C	-0.1	5.4	.	.	-2.2	.	.	.
O=C(CNC(=O)c1ccc(Oc2ccccc2)cc1)OC1CCCCC1=O (centres undefined)	-1.9	33.6*	i	-1.8	-2.9	i	12.4	24.3
CCOC(=O)c1cnc2ccc(OCC)cc2c1NCc1ccccc1	-0.3	34.8*	i	-4.5	0.9	100*	7.4	21.5
N#C/C(C(N)=O)=c1/ccc2c(c1)N1C3=C(CCCC3)CC3CCCCC31N=2 (centres undefined)	.	.	.	-4.0	.	i	.	.
CSCCC(NC(=O)c1ccccc1Br)C(=O)NNC(=O)c1cc(C)oc1C (centres undefined)	-0.6	2.3	i	-4.3	-2.8	.	.	.
O=C(Nc1cccc([N+](=O)[O-])c1)Nc1cccc([N+](=O)[O-])c1	1.1	34.0*	i	-5.7	0.7	i	11.1	13.6
COc1ccc(NC(=O)Nc2cccc3c2O[C@H](CN(C)C(=O)Nc2ccc(C(F)(F)F)cc2)[C@@H](C)CN([C@H](C)CO)C3=O)cc1	-0.1	34.8*	i	-2.4	3.7	.	1.1	19.0
CCS(=O)(=O)Nc1cc2c3c(c1)CCC(=O)N3CCC2	0.2	-0.2	i	0.1	-0.6	i	.	.
CCOc1ccc(N2C(=O)CN(CC(=O)OC)C2=S)cc1	-1.5	10.6	i	-2.3	-3.0	i	.	.
CCOCCCNCc1cc(Cl)cc(Cl)c1OCC	0.3	31.4*	i	-0.5	-0.5	i	1.4	11.8
CC(=O)Nc1cccc(NC(=O)CSc2ncc(C(=O)Nc3ccccc3)c(=O)n2C)c1	-3.8	29.6*	i	-5.3	-1.7	i	-0.3	20.2
CC(Sc1ncn[nH]1)C(=O)Nc1cc(C(F)(F)F)ccc1Cl (centres undefined)	-1.9	-2.2	i	1.5	3.7	.	.	.
CN(C)CCCNC(=O)c1ccccn1	1.1	-1.7	i	1.1	-4.0	i	.	.
O=S(=O)(NC1=NCCC1)c1ccc(F)cc1F	-2.7	29.1*	i	-1.6	1.5	i	5.3	12.6
C[C@H](O)[C@@H]1C(=O)N2CCc3ccc(N4CCN(C)CC4)cc3[C@@H]2C[C@@H]1N(C)C(=O)c1cccnc1	-0.3	3.7	.	.	2.6	.	.	.
O=C(Cn1cc(C(F)(F)F)ccc1=O)N/N=C/c1ccc(O)cc1	1.3	20.9	i	1.1	-1.0	i	.	.
O=C(COC(=O)c1ccc2c(=O)n3c(nc2c1)CCC3)Nc1ccc(OC(F)F)cc1	-3.2	29.8*	i	-0.4	-1.3	i	4.7	17.2
CC(=O)Nc1cccc(-c2cc(NC(C)=O)c3ncc(-c4ccc(C(C)=O)cc4)n3c2)c1	9.0*	33.3*	.	.	-3.3	.	3.0	15.8
O=C(O)c1ccc(NC(=O)c2ccc(COc3ccccc3)o2)cc1	2.6	28.7*	i	-3.8	8.9	i	-1.1	-14.0
CCCCN(C(=O)CCN1C(=O)C2CC=CCC2C1=O)c1c(N)n(CCCC)c(=O)[nH]c1=O (centres undefined)	-0.9	16.1	i	.	-4.3	.	.	.
SMILES	MC4R ag barr	MC4R antagonist	ANO1 activ	beta cell repl	m5-HT2A agonist	TMEM16A inh	U2OS cAMP counter	MC4R antag conf
Cn1cc(C(=O)C(=O)NCCc2ccccc2)c2ccccc21	-2.3	3.5	i	0.8	-3.4	i	.	.
COc1ccc(-c2c3c([nH]c(=S)c2C#N)CCC3)cc1	-0.1	88.0*	i	.	5.0	.	20.1*	35.3*
COc1ccc(C(=O)OCCN=C2NS(=O)(=O)c3ccccc32)cc1OC	1.8	30.2*	i	-1.4	1.0	i	-0.9	-10.1
COc1ccccc1/C=C1\SC(=S)N(CCC(=O)NCCCN2CCOCC2)C1=O	0.9	12.0	i	-1.8	-0.5	i	.	.
CCC1(c2ccccc2)NC(=O)N(CC#N)C1=O (centres undefined)	-1.3	28.8*	i	-2.5	-1.1	i	4.3	5.8
Cc1ccc(C)c(NC(=O)COC(=O)c2cc3ccccc3oc2=O)c1	-1.9	3.4	i	-1.1	2.3	.	.	.
O=C1NC(=O)c2cc([N+](=O)[O-])cc3cccc1c23	-0.6	-2.5	i	-3.8	-1.6	i	.	.
COC(=O)C1C2OC(C(Br)C2Br)C1C(=O)OC (centres undefined)	-2.0	1.5	.	.	-0.1	.	.	.
COc1ccccc1C(=O)NCCC(=O)N1CC=C(c2ccccc2)CC1	-1.0	6.3	i	-0.6	-11.8	i	.	.
